# From PubChem BioAssay
# This is one part of a sample in which hits are shown more often than they occur.
# ERAP1 HTS inh = ERAP1 (human) enzyme inhibition | Q9NZ08 | recombinant ERAP1, Leu-AMC fluorescence, 60 min | inhibition, % at 10.7 µM | 340,000 compounds, 0.15% hits;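 active means mean replicate inhibition of at least 30%, or all replicates individually reaching that 30% level; inactive means mean below 30% and not every replicate reaching it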;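 further: 0% = neutral control wells and 100% = L-leucinethiol positive control wells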
# S100A4 MyoIIA = S100A4-myosin IIA interaction inhibition; 360,000 compounds, 0.14% hits; inhibition, % at 10.7 µM; AID 652163; S100A4/TAMRA-MyoIIA peptide fluorescence polarization; P26447;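 active means mean inhibition of at least 70% across replicates, with every replicate also reaching that level; inconclusive means mean inhibition reaches 70% but some replicates fall short; inactive means mean inhibition below 70%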
# Target sequence (P26447 whole entry, looked up): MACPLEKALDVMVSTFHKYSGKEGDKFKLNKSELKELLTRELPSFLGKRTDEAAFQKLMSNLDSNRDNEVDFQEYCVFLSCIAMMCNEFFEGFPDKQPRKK
#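 Test system: S100A4 monomer protein; Medium: HEPES pH 7.2 with CaCl2, KCl, NaCl, DTT, Triton; Probe or stimulus: TAMRA-labelled myosin IIA heavy-chain peptide probe, 5 nM; Doses: one dose per compound; Times: polarization read 5 min after assay mix addition, stable 5–60 min; Benchmarks: neutral control DMSO, positive control TFP.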
# ERp5 block = ERp5 (human) disulfide isomerase inhibition; ERp5 insulin aggregation, absorbance 650 nm, 90 min; inhibition, % at 9.99 µM; 350,000 compounds, 0.05% hits;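 active means mean replicate inhibition above about 25%, with every replicate also reaching it, limit read from the data, passing the limit was not always enough; inconclusive means only one of those two criteria met; inactive means neither criterion met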
# Target sequence (Q15084 whole entry, looked up): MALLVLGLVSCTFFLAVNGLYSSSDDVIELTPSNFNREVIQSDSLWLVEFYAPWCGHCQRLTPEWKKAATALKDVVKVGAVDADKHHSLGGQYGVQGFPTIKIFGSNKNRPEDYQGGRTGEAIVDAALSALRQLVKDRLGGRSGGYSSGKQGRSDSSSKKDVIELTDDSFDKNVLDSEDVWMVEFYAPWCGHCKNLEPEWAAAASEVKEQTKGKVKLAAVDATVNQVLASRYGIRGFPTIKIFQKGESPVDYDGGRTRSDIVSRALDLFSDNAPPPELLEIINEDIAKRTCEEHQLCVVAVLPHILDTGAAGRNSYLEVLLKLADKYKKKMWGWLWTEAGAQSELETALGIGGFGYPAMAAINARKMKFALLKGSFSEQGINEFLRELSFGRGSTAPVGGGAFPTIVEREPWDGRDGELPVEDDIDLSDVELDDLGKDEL
# FGF22 binding = FGF22 (human) thermal shift binding | activity (Tm shift, normalised), % at 9.99 µM | 340,000 compounds, 1.5% hits | recombinant FGF22 thermal shift, SYPRO orange fluorescence; percent of sucrose octasulfate shift, DMSO zero;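 active means mean Tm shift, scaled 0 neutral to 100 positive control, at about 1.3% or above, every replicate too, limit read from the data; inconclusive means no clear call, values can overlap the other calls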
# PDI turbidity = inhibitors of human protein disulfide isomerase; P07237; PDI insulin aggregation turbidity, A650, 90 min; inhibition, % at 10 µM; 350,000 compounds, 0.052% hits;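 active means mean inhibition across replicates of 30% or more, whatever share of single replicates reach that level; inconclusive means mean inhibition below 30% while every single replicate reaches 30%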
# The depositor's hits bear a star; ? = inconclusive; nt = no result shown.
SMILES,ERAP1 HTS inh,S100A4 MyoIIA,ERp5 block,FGF22 binding,PDI turbidity
CN(C)CC(=O)Nc1ccc(S(N)(=O)=O)cc1,nt,nt,nt,nt,6
CS(=O)(=O)c1ccccc1-c1nnc(NC(=O)c2ccc(S(=O)(=O)N3CCCC3)cc2)o1,3,8,4,0,-1
CCN(CC)S(=O)(=O)c1cccc2nsnc12,nt,nt,nt,nt,14
Cc1ccc(S(=O)(=O)Oc2ccccc2-c2ccccc2)cc1,2,1,4,43*,-4
O=C(C[C@@H]1CC[C@@H](NC(=O)C2CC2)[C@@H](CO)O1)Nc1ccccc1,0,2,-6,-1,nt
C[C@H](NC(=O)c1nc[nH]c1C(=O)N1CCN(C(=O)OC(C)(C)C)CC1)C(=O)OCc1ccccc1,2,0,7,0,-3
CC(/C=N\N1CCN(Cc2ccc(C)cc2)CC1)=C\c1ccccc1,-2,-1,-2,44*,8
N#CCCn1nc(-c2ccc(Br)cc2)cc1Nc1ccccc1NC(=O)C(F)(F)F,-1,-5,0,2.5*,-22
CC1NC(=S)N(C2CCCCC2)C1=O (configuration not stated),-1,-2,2,43*,-36
Cc1ccc(NC2=NCC(=O)N2C2CCCC2)cc1,-4,0,2,43*,-6
C[C@H](CO)N1C[C@H](C)[C@H](CN(C)Cc2ccc(-c3ccccc3)cc2)OCc2ccccc2-c2c(n(C)c3ccccc23)C1=O,-2,7,13,0,nt
COc1cc2c3nnc(-c4ccc(F)cc4)c-3cn(Cc3cccc(F)c3)c2cc1OC,nt,nt,nt,nt,29
CCOC(=O)C1(CCOc2ccccc2)CCN(CCCn2cccn2)CC1,0,0,3,43*,-7
CS(=O)(=O)N1CCC(C(=O)NCc2ccccc2)CC1,0,-31,4,44*,-5
CCOc1ccccc1NC(=O)C(NCC1(N2CCCCC2)CCCCC1)c1ccccc1 (configuration not stated),2,-4,7,44*,8
CC(=O)CC[N+](C)(C)C,37*,2,-3,0,1
Cc1cccc(C)c1OCC(N)C(C)C (configuration not stated),105*,-11,0,0,-2
NC(=S)N=Nc1c(O)n(CCCl)c2ccccc12,0,0,2,0,4
COc1ccc(S(=O)(=O)NNC(=O)C2CC(c3cccnc3)=NO2)cc1 (configuration not stated),-2,-1,-12,44*,-9
Cn1c(=O)c(C(=O)CSc2ccccc2)c(N)n(Cc2ccccc2)c1=O,2,-3,3,43*,-6
C[C@H](CO)N1C[C@H](C)[C@H](CN(C)Cc2ccc(C(=O)O)cc2)Oc2ccc(NC(=O)Nc3cccc4ccccc34)cc2CC1=O,51*,-8,3,0,nt
CN(CC(=O)NCCc1ccc(S(N)(=O)=O)cc1)S(=O)(=O)/C=C/c1ccccc1,-2,-1,4,0,10
C=CCN(C(=O)c1csnn1)C(C(=O)NCc1ccccc1)c1cccs1 (configuration not stated),-3,4,2,0,-18
CCN(CC)S(=O)(=O)c1ccc(/C=C/C(=O)OCC(=O)Nc2ccc(C(N)=O)cc2)cc1,4,-5,3,43*,5
O=C(COC(=O)c1nc(Cl)ccc1Cl)c1ccc(Cl)s1,2,-1,1,44*,-13
SMILES,ERAP1 HTS inh,S100A4 MyoIIA,ERp5 block,FGF22 binding,PDI turbidity
CCOc1ccc2nc(Cl)sc2c1,3,-1,5,43*,3
CC(C)NC(=O)N1C[C@@H]2[C@H](c3ccccc31)[C@@H](CO)N2C(=O)c1cccnc1,2,-4,-3,0,nt
O=C(Nc1ccc2c(c1)OCCO2)c1oc2ccccc2c1NC(=O)C1CC1,3,2,2,43*,-1
CC(C)Oc1ccc(C(CC(=O)O)n2cnnn2)cc1 (configuration not stated),0,-3,-5,43*,-4
C[C@@H]1CN([C@@H](C)CO)S(=O)(=O)c2ccc(C3=CCCCC3)cc2O[C@H]1CN(C)C(=O)c1ccccc1,-5,4,-4,0,nt
C[C@@H]1CN([C@@H](C)CO)C(=O)Cc2cc(NC(=O)CCC(F)(F)F)ccc2O[C@@H]1CN(C)S(=O)(=O)c1ccc(F)cc1,1,9,-5,0,nt
C[C@H](NC(=O)c1ccco1)C(=O)Nc1cccc([N+](=O)[O-])c1,-1,1,-1,42,6
CCc1cccc(NC(=O)c2cc(S(=O)(=O)N3CCCCC3)ccc2N2CCOCC2)c1,1,2,2,43*,2
CC(C)(C)c1csc(N/N=C/c2cccnc2)n1,3,-12,0,44*,2
COc1ccc(NC(=O)[C@@H](NC(N)=O)C(C)C)cc1Cl,-1,1,12,44*,-3
COC(=O)C1=C(C)N(Cc2cccc(C(F)(F)F)c2)C(=NCc2ccc(C(F)(F)F)cc2)NC1c1cccc(F)c1 (configuration not stated),-1,0,1,41,nt
COc1ccc(CNS(=O)(=O)c2ccc3c(c2)NC(=O)CS3)cc1,0,13,-4,0,-3
N#Cc1ccc(OCC(=O)N/N=C(\CCC(=O)O)c2cccs2)cc1,0,0,4,43*,11
CCN(CC)S(=O)(=O)c1ccc(C(=O)NCCN2C(=O)S/C(=C\c3cccnc3)C2=O)cc1,-1,0,-1,0,-17
C#CCNc1cc(-c2ccccc2)nc2ncnn12,0,4,-3,44*,-1
CCCCOC(=O)C1CN(c2ccccc2)N=C1C(=O)OCC (configuration not stated),nt,nt,nt,nt,2
O=C(C[C@H]1CC[C@H]2[C@@H](COC[C@@H](O)CN2S(=O)(=O)c2ccccc2)O1)NCC1CCCCC1,0,6,-1,0,nt
Cc1ccc(CNC(=O)Cn2cnc(C(=O)Nc3ccc(C)c(C)c3)n2)o1,0,76*,2,0,5
O=C(CCc1nnc(-c2ccccc2)o1)NCc1cc(F)ccc1F,3,-1,-6,1,-4
CO[C@H]1CN(C)C(=O)c2cc(NC(=O)Nc3ccc(C(F)(F)F)cc3)ccc2OC[C@H](C)NC[C@H]1C,2,136*,0,-1,nt
COc1ccc(C2C(CN3CCOCC3)C(=O)N2c2ccccc2)cc1 (configuration not stated),1,-2,-6,0,3
Nc1ncc(-n2cncn2)c(-c2ccccc2)n1,-7,3,2,43*,2
COc1cccc(CN2CC3(CN(C)C3)c3c([nH]c4cc(OC)ccc34)[C@@H]2CO)c1,-1,116*,2,nt,nt
